Measured values collected from several papers.
Compare with care: the assays were run in different laboratories.
FGFR3: Fibroblast growth factor receptor 3 (FGFR3, Homo sapiens, UniProt P22607)
FGFR3 G697C: Fibroblast growth factor receptor 3 (FGFR3, Homo sapiens, UniProt P22607, G697C)

O=C1NC(c2ccccn2)Sc2ccccc21 (stereo not drawn)
remaining binding (FGFR3; cell-free assay, competition with immobilised ligand; 1 µM): 97%

C[C@H]1CCN(c2nccc(-c3cnn4ncccc34)n2)C1
remaining binding (FGFR3; binding; 1 µM): 100%

Nc1ncc2c(n1)-c1c([nH]c3ccc(C#CC4CC4)cc13)CCCC2
remaining binding (FGFR3 G697C; binding, competition with immobilised ligand; 1 µM): 100%

O=C(NCCCN1CCOCC1)c1ccc(Nc2nccc(-c3cc4ccccc4s3)n2)cc1
remaining binding (FGFR3; binding, competition with immobilised ligand; 1 µM): 94%

CN(C)C(=O)Cn1cc(-c2nc([C@@](C)(c3ccc(-c4cnc(N)nc4)cc3)C3CC3)no2)cn1
remaining binding (FGFR3 G697C; cell-free assay, competition with immobilised ligand; 1 µM): 89%

CCN1CCN(Cc2ccc(C(=O)Nc3ccc(C)c(Oc4ccc5c(c4)CC(=O)N5)c3)cc2C(F)(F)F)CC1
remaining binding (FGFR3 G697C; binding, competition with immobilised ligand; 1 µM): 88%

CN1CCN(c2ccc(Nc3nccc(-c4cccc([N+](=O)[O-])c4)n3)cc2C(F)(F)F)CC1
remaining binding (FGFR3 G697C; binding; 10 µM): 63%

O=C(Nc1c[nH]nc1C(=O)NC1CCNCC1)c1cc(F)cc(F)c1
remaining binding (FGFR3; binding, competition with immobilised ligand; 1 µM): 100%

Cc1cc(-n2nc(Cc3cc(F)cc(C(F)(F)F)c3)nc2C)ccc1C(N)=O
remaining binding (FGFR3 G697C; cell-free assay, competition with immobilised ligand; 1 µM): 100%

COc1ncc2cc3ccccc3nc2c1C#N
remaining binding (FGFR3; cell-free assay, competition with immobilised ligand; 5 µM): 100%

F[C@@H]1CCN(c2nccc(-c3cnn4ncccc34)n2)C1
remaining binding (FGFR3 G697C; binding; 1 µM): 79%

O=C(NCCCN1CCOCC1)c1ccc(Nc2ncc(Cl)c(-c3ccc(Cl)s3)n2)cc1
remaining binding (FGFR3; binding, competition with immobilised ligand; 1 µM): 41%

C[C@@H](c1ccc(-n2cnc3c(N)ncnc32)cc1)N1CCc2nn(C)c(Cc3ccccc3)c2C1=O
remaining binding (FGFR3; binding, competition with immobilised ligand; 0.1 µM): 80%

O=C(c1ccc(Nc2ncc(Cl)c(-c3ccc(Cl)s3)n2)cc1)N1CCC(N2CCCC2)CC1
remaining binding (FGFR3; binding, competition with immobilised ligand; 1 µM): 19%

COc1cnc(Nc2cccc(S(N)(=O)=O)c2)nc1N1CCN(c2ccccc2)C(=O)C1
remaining binding (FGFR3 G697C; binding, competition with immobilised ligand; 1 µM): 92%

Cc1cnc(Nc2ccc(C(=O)N3CCC(N4CCCC4)CC3)cc2)nc1-c1cc2ccccc2s1
remaining binding (FGFR3; binding, competition with immobilised ligand; 1 µM): 23%

Cn1nc(C(=O)NCc2ccc(C(=O)O)cc2)cc1-c1ccc2[nH]ccc2c1
remaining binding (FGFR3 G697C; cell-free assay, competition with immobilised ligand; 0.1 µM): 82%

COc1ccnn2ncc(-c3ccnc(N(C)C)n3)c12
remaining binding (FGFR3; binding; 1 µM): 95%

CC(C)(C)c1ccc(-c2nc(CBr)nn2-c2cccc(O)c2)cc1
remaining binding (FGFR3; cell-free assay, competition with immobilised ligand; 10 µM): 93%

CSc1cccnc1N1CCN(Cc2nc3ccccc3[nH]2)CC1
remaining binding (FGFR3 G697C; cell-free assay, competition with immobilised ligand; 1 µM): 100%

C=CC(=O)N1CCC(C(=O)NCC(=O)N2CCN(c3nc(-c4cnc(N)nc4C(F)F)nc(N4CCOCC4)n3)CC2)CC1
remaining binding (FGFR3; binding, competition with immobilised ligand; 1 µM): 96%

CC1CCCN1c1nccc(-c2cnn3ncccc23)n1 (stereo not drawn)
remaining binding (FGFR3 G697C; binding; 1 µM): 86%

O=C(NCC1CCOCC1)c1n[nH]cc1NC(=O)c1c(F)cccc1F
remaining binding (FGFR3; binding, competition with immobilised ligand; 1 µM): 100%

CNC(=O)[C@@H]1CC[C@@H](n2c(-c3ccc4cnccc4c3)nc3ccc(C(=O)NCc4cccc(C(N)=O)c4)cc32)C1
remaining binding (FGFR3 G697C; binding, competition with immobilised ligand; 1 µM): 93%

COCCOc1nc(-c2ccc(Cl)nc2)nc2c1CN(C(=O)c1ncn3ccccc13)CC2
remaining binding (FGFR3 G697C; cell-free assay, competition with immobilised ligand; 0.1 µM): 100%

O=C(c1ccc(Nc2ncc(Cl)c(-c3cc4ccccc4s3)n2)cc1)N1CCC(N2CCCC2)CC1
remaining binding (FGFR3; binding, competition with immobilised ligand; 1 µM): 38%

c1cncc(-c2cccc(Nc3nccc(NC4CCCCC4)n3)c2)c1
remaining binding (FGFR3; binding, competition with immobilised ligand; 10 µM): 60%

N[C@@H]1CCN(c2nccc(-c3cnn4ncccc34)n2)C1
remaining binding (FGFR3; binding; 1 µM): 100%

COc1ccc2cc(OCC3(C(=O)O)CN(C(=O)c4ccc(F)cc4)C3)ccc2c1
remaining binding (FGFR3 G697C; cell-free assay, competition with immobilised ligand; 1 µM): 88%

Cc1cnn2ncc(-c3ccnc(N(C)C)n3)c2c1
remaining binding (FGFR3; binding; 1 µM): 100%

C[C@@H]1CN(c2ccc3ncc(-c4ccc5[nH]nc(C6CC6)c5c4)n3n2)C[C@H](C)O1
remaining binding (FGFR3; binding, competition with immobilised ligand; 50 nM): 100%

c1cnn2ncc(-c3ccnc(N4CCC45COC5)n3)c2c1
remaining binding (FGFR3 G697C; binding; 1 µM): 86%

O=C(c1ccc(Nc2nccc(-c3cc4ccccc4s3)n2)cc1)N1CCC(N2CCCC2)CC1
remaining binding (FGFR3; binding, competition with immobilised ligand; 1 µM): 87%

O=C(NCc1ncc(C(F)(F)F)cc1Cl)c1ccc2c(c1)C1(CCS(=O)(=O)CC1)[C@H](C1CC1)N2S(=O)(=O)c1ccc(F)cc1
remaining binding (FGFR3 G697C; cell-free assay, competition with immobilised ligand; 1 µM): 100%

CN(c1nccc(-c2cnn3ncccc23)n1)C1CC1
remaining binding (FGFR3; binding; 1 µM): 98%

COc1cnc(Nc2cccc(S(N)(=O)=O)c2)nc1N1CCN(c2ccccc2)CC1
remaining binding (FGFR3 G697C; binding, competition with immobilised ligand; 1 µM): 100%
